# Laboratory results: ChEMBL document CHEMBL1151265, “Steroidal saponins from Smilax medica and their antifungal activity” (2005)
# What was measured:
# Assay type in all cases: functional
# [1] = tested on: Candida tropicalis; test: Antifungal activity against Candida tropicalis after 48 hrs by spectrophotometry; conditions: for MIC: Candida tropicalis, 48 h
# Procedure, shortened: (§1)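 Broth microdilution MIC against pathogenic human yeast strains. Saponin in malt extract broth (malt extract 15 g, peptone 5 g per L), final 3.12-200 µg/mL, serial dilution, triplicate wells. Each well inoculated with 10 µL of 10^4 CFU/mL suspension, incubated 30 °C for 48 h, growth read at 630 nm. MIC is the lowest concentration with no visible growth.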
# [2] = tested on: Nakaseomyces glabratus; test: Antifungal activity against Candida glabrata after 48 hrs by spectrophotometry; conditions: for MIC: Nakaseomyces glabratus, 48 h; procedure, shortened: as §1
# [3] = tested on: Candida albicans; test: Antifungal activity against Candida albicans after 48 hrs by spectrophotometry; conditions: for MIC: Candida albicans, 48 h; procedure, shortened: as §1
SMILES,MIC [1],MIC [2],MIC [3],Activity [1],Activity [2],Activity [3]
C[C@@H]1CC[C@@]2(OC1)O[C@H]1C[C@H]3[C@@H]4CC[C@@H]5C[C@@H](O[C@@H]6O[C@H](CO[C@@H]7O[C@H](CO)[C@@H](O)[C@H](O)[C@H]7O)[C@@H](O[C@@H]7O[C@H](CO)[C@@H](O)[C@H](O)[C@H]7O)[C@H](O)[C@H]6O[C@@H]6O[C@H](CO)[C@@H](O)[C@H](O)[C@H]6O)CC[C@]5(C)[C@H]4CC[C@]3(C)[C@H]1[C@@H]2C,50 mg/L,12.5 mg/L,25 mg/L,–,–,–
C[C@@H]1CC[C@@]2(OC1)O[C@H]1C[C@H]3[C@@H]4CC[C@@H]5C[C@@H](O[C@@H]6O[C@H](CO[C@@H]7O[C@H](CO)[C@@H](O)[C@H](O)[C@H]7O)[C@@H](O[C@@H]7O[C@H](CO)[C@@H](O)[C@H](O)[C@H]7O)[C@H](O)[C@H]6O)CC[C@]5(C)[C@H]4CC[C@]3(C)[C@H]1[C@@H]2C,50 mg/L,12.5 mg/L,25 mg/L,–,–,–
CO[C@]1(CC[C@@H](C)CO[C@@H]2O[C@H](CO)[C@@H](O)[C@H](O)[C@H]2O)O[C@H]2C[C@H]3[C@@H]4CC[C@@H]5C[C@@H](O[C@@H]6O[C@H](CO[C@@H]7O[C@H](CO)[C@@H](O)[C@H](O)[C@H]7O)[C@@H](O[C@@H]7O[C@H](CO)[C@@H](O)[C@H](O)[C@H]7O)[C@H](O)[C@H]6O[C@@H]6O[C@H](CO)[C@@H](O)[C@H](O)[C@H]6O)CC[C@]5(C)[C@H]4CC[C@]3(C)[C@H]2[C@@H]1C,–,–,–,>200 µg/mL,>200 µg/mL,>200 µg/mL
C[C@@H]1CC[C@@]2(OC1)O[C@H]1C[C@H]3[C@@H]4CC[C@@H]5C[C@@H](O[C@@H]6O[C@H](CO[C@@H]7O[C@H](CO)[C@@H](O)[C@H](O)[C@H]7O)[C@@H](O)[C@H](O)[C@H]6O[C@@H]6O[C@H](CO)[C@@H](O)[C@H](O)[C@H]6O)CC[C@]5(C)[C@H]4CC[C@]3(C)[C@H]1[C@@H]2C [DISPOROSIDE A],50 mg/L,25 mg/L,25 mg/L,–,–,–
CC(=O)N1CCN(c2ccc(OCC3COC(Cn4ccnc4)(c4ccc(Cl)cc4Cl)O3)cc2)CC1 (stereo not given) [KETOCONAZOLE],1.56 mg/L,0.78 mg/L,0.78 mg/L,–,–,–
